Data from ChEMBL document CHEMBL1150195, “The 1990 United States-Japan seminar on bioorganic marine chemistry, meeting report” (J Nat Prod, 1991).
Converted amounts (≈) assume the structure as drawn.

Assays:
[1] = tested on: P388; assay: In vivo antitumor activity against mouse P388 cells at 0.125 mg/kg relative to control; format: functional
[2] = tested on: Candida albicans; assay: Antifungal activity against Candida albicans in presence of 50 ppm ergosterol; format: functional
Outline: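 Candida albicans screened first by conventional agar disk diffusion. Samples active against C. albicans but not Escherichia coli were retested on agar-tryptic broth plates supplemented with ergosterol at 0–100 ppm. The assay picks out antifungal activity that depends on binding to membrane ergosterol.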

[3] = Inhibition of protein phosphatase 2A
[4] = tested on: L1210; assay: Cytotoxicity against mouse L1210 cells at 0.1 ug/ml; format: functional
[5] = tested on: HCT-116; assay: Cytotoxicity against human HCT116 cells; format: functional, cell-based
[6] = tested on: B16; assay: Cytotoxicity against mouse B16 cells; format: functional, cell-based
[7] = tested on: KB; assay: Cytotoxicity against human KB cells; format: functional, cell-based
[8] = tested on: Leukemia cell; assay: In vivo antitumor activity against human leukemia cells xenografted in mouse at 160 ug/kg/injection relative to control; format: functional
[9] = tested on: Melanoma cell; assay: In vivo antitumor activity against human melanoma cells xenografted in mouse at 160 ug/kg//injection relative to control; format: functional

## C/C=C\[C@H](C)[C@H]1O[C@@]1(C)[C@@H](O)[C@H]1COC(=O)[C@H](O)[C@@H](OC)[C@H](C)C(=O)[C@H](C)[C@@H](O)/C(C)=C/[C@H](C)C(=O)CC[C@@H](C)C1=O
[1]
  T/C: 190%

## C[C@@H]1[C@H](O)[C@@H](C)/C=C/C=C/C=C/C=C/C=C/C=C/C=C/[C@H](O[C@@H]2O[C@H](C)[C@@H](O)[C@H](N)[C@@H]2O)C[C@@H]2O[C@](O)(C[C@@H](O)C[C@@H](O)[C@H](O)CC[C@@H](O)C[C@@H](O)CC(=O)O[C@H]1C)C[C@H](O)[C@H]2C(=O)O [AMPHOTERICIN B]
[2]
  Activity: 50%

## COC[C@@H]([C@H](O)[C@H](O)C(=O)NCC[C@H](C)c1nc(/C=C/C[C@@H]2O[C@]3(C[C@@H](O)[C@@H]2C)O[C@H]([C@H](C[C@H](O)[C@H](C)[C@H](O)[C@H](C)/C=C(C)/C(C)=C/C=C/C(C)=C\C#N)OC)[C@H](OP(=O)(O)O)C3(C)C)co1)N(C)C [CALYCULIN A]
[3]
  IC50: 0.9 nM

## COC[C@@H]([C@H](O)[C@H](O)C(=O)NCC[C@H](C)c1nc(/C=C/C[C@@H]2O[C@]3(C[C@@H](O)[C@@H]2C)O[C@H]([C@H](C[C@H](O)[C@H](C)[C@H](O)[C@H](C)/C=C(C)/C(C)=C/C=C/C(C)=C/C#N)OC)[C@H](OP(=O)(O)O)C3(C)C)co1)N(C)C [CALYCULIN B]
[3]
  IC50: 0.9 nM

## COC[C@@H]([C@H](O)[C@H](O)C(=O)N[C@H](C)C[C@H](C)c1nc(/C=C/C[C@@H]2O[C@]3(C[C@@H](O)[C@@H]2C)O[C@H]([C@H](C[C@H](O)[C@H](C)[C@H](O)[C@H](C)/C=C(C)/C(C)=C/C=C/C(C)=C/C#N)OC)[C@H](OP(=O)(O)O)C3(C)C)co1)N(C)C [CALYCULIN D]
[3]
  IC50: 0.9 nM

## COC[C@@H]([C@H](O)[C@H](O)C(=O)NCC[C@H](C)c1nc(/C=C/C[C@@H]2O[C@]3(C[C@@H](O)[C@@H]2C)O[C@H]([C@H](C[C@H](O)[C@H](C)[C@H](O)[C@H](C)/C=C(C)/C(C)=C\C=C\C(C)=C/C#N)OC)[C@H](OP(=O)(O)O)C3(C)C)co1)N(C)C [CALYCULIN E]
[3]
  IC50: 0.9 nM

## COC[C@@H]([C@H](O)[C@H](O)C(=O)NCC[C@H](C)c1nc(/C=C/C[C@@H]2O[C@]3(C[C@@H](O)[C@@H]2C)O[C@H]([C@H](C[C@H](O)[C@H](C)[C@H](O)[C@H](C)/C=C(C)/C(C)=C\C=C\C(C)=C\C#N)OC)[C@H](OP(=O)(O)O)C3(C)C)co1)N(C)C [CALYCULIN F]
[3]
  IC50: 0.9 nM

## COC[C@@H]([C@H](O)[C@H](O)C(=O)N[C@H](C)C[C@H](C)c1nc(/C=C/C[C@@H]2O[C@]3(C[C@@H](O)[C@@H]2C)O[C@H]([C@H](C[C@H](O)[C@H](C)[C@H](O)[C@H](C)/C=C(C)/C(C)=C\C=C\C(C)=C/C#N)OC)[C@H](OP(=O)(O)O)C3(C)C)co1)N(C)C [CALYCULIN G]
[3]
  IC50: 0.9 nM

## COC[C@@H]([C@H](O)[C@H](O)C(=O)N[C@H](C)C[C@H](C)c1nc(/C=C/C[C@@H]2O[C@]3(C[C@@H](O)[C@@H]2C)O[C@H]([C@H](C[C@H](O)[C@H](C)[C@H](O)[C@H](C)/C=C(C)/C(C)=C\C=C\C(C)=C\C#N)OC)[C@H](OP(=O)(O)O)C3(C)C)co1)N(C)C [CALYCULIN H]
[3]
  IC50: 0.9 nM

## COC[C@@H]([C@H](O)[C@H](O)C(=O)N[C@H](C)C[C@H](C)c1nc(/C=C/C[C@@H]2O[C@]3(C[C@@H](O)[C@@H]2C)O[C@H]([C@H](C[C@H](O)[C@H](C)[C@H](O)[C@H](C)/C=C(C)/C(C)=C/C=C/C(C)=C\C#N)OC)[C@H](OP(=O)(O)O)C3(C)C)co1)N(C)C [CALYCULIN]
[3]
  IC50: 0.9 nM

## CC[C@H]1CCCC[C@@]2(C[C@@H]3CC[C@@H]4[C@H](C(=O)OCCCCCCCCCCCCCCCC(=O)N(CCCN)C[C@@H](O)CCN)[C@]5(CCC[C@@H](C)O5)N=C(N2)N34)O1 [CRAMBESCIDIN 800]
[4]
  Activity: 98%

## CC[C@H]1CCCC[C@@]2(C[C@@H]3CC[C@]4(O)[C@H](C(=O)OCCCCCCCCCCCCCCCC(=O)N(CCCN)C[C@@H](O)CCN)[C@]5(CCC[C@@H](C)O5)N=C(N2)N34)O1 [CRAMBESCIDIN 816]
[4]
  Activity: 98%

## CC[C@@H]1CCCC[C@]2(C[C@H]3CCC4(O)C(C(=O)OCCCCCCCCCCCCCCCCC(=O)N(CCCN)CC(O)CCN)[C@@]5(CCC[C@H](C)O5)N=C(N2)N34)O1 (stereo partly drawn) [CRAMBESCIDIN 830]
[4]
  Activity: 98%

## CC[C@@H]1CCCC[C@]2(C[C@H]3CCC4(O)C(C(=O)OCCCCCCCCCCCCCCCCCC(=O)N(CCCN)CC(O)CCN)[C@@]5(CCC[C@H](C)O5)N=C(N2)N34)O1 (stereo partly drawn) [CRAMBESCIDIN 844]
[4]
  Activity: 98%

## [H][C@]12Nc3c4cccc3[C@]13C1=C(N=C(O1)[C@H](C(C)C)NC(=O)[C@@H](NC(=O)[C@@H](O)C(C)C)Cc1ccc(c3c1)O2)c1nc(Cl)c(o1)-c1c(Cl)[nH]c2cccc-4c12 [DIAZONAMIDE A]
[5]
  IC50: < 0.015 µg/mL
[6]
  IC50: < 0.015 µg/mL

## CO/N=C/CCCCCCC[C@@H](C)CCCCCCCCCCc1cccnc1 [IKIMINE A]
[7]
  IC50: 5 µg/mL (≈ 12.4 µM)

## CO[C@H]1C[C@H](CC[C@H](C)[C@H](O)[C@H](C)[C@H]2OC(=O)/C=C/C(C)=C/C[C@H](O)C[C@@H]3CCC[C@H](C[C@H](OC)[C@@H](C)[C@@H](O)C[C@@H](O)[C@H](C)[C@H](O)[C@@H](C)[C@H]([C@@H](C)CC[C@H]4C[C@H](OC)C[C@H](C)O4)OC(=O)/C=C/C(C)=C/C[C@H](O)C[C@@H]4C=CC[C@H](C[C@H](OC)[C@@H](C)[C@@H](O)C[C@@H](O)[C@@H]2C)O4)O3)O[C@@H](C)C1 [ISOSWINHOLIDE A]
[7]
  IC50: 1.1 µg/mL (≈ 0.79 µM)

## CC[C@H](C)[C@H]1NC(=O)[C@@H](NC(=O)[C@@H](CC(C)C)N(C)C(=O)[C@@H]2CCCN2C(=O)C(C)=O)[C@@H](C)OC(=O)[C@H](Cc2ccc(OC)cc2)N(C)C(=O)[C@@H]2CCCN2C(=O)[C@H](CC(C)C)NC(=O)[C@@H](C)C(=O)[C@H](C(C)C)OC(=O)C[C@@H]1O [PLITIDEPSIN]
[8]
  T/C: 210%
[9]
  T/C: 218%

## CO[C@@H]1C[C@@H](O)C[C@@H](O)[C@H](C)[C@@H]([C@@H](C)[C@@H](O)[C@@H](C)CC[C@H]2C[C@H](OC)C[C@H](C)O2)OC(=O)/C=C/C(C)=C/C[C@H](O)C[C@@H]2C=CC[C@H](C[C@H](OC)[C@@H](C)[C@@H](O)C[C@@H](O)[C@H](C)[C@@H]([C@@H](C)[C@@H](O)[C@@H](C)CC[C@H]3C[C@H](OC)C[C@H](C)O3)OC(=O)/C=C/C(C)=C/C[C@H](O)C[C@@H]3CCC[C@H](C1)O3)O2 [SWINHOLIDE B]
[7]
  IC50: 0.04 µg/mL (≈ 0.029 µM)

## CO[C@H]1C[C@H](CC[C@H](C)[C@H](O)[C@H](C)[C@H]2OC(=O)/C=C/C(C)=C/C[C@H](O)C[C@@H]3C=CC[C@@H](C[C@H](OC)[C@@H](C)[C@@H](O)C[C@@H](O)[C@H](C)[C@@H]([C@@H](C)[C@@H](O)[C@@H](C)CC[C@H]4C[C@H](OC)C[C@H](C)O4)OC(=O)/C=C/C(C)=C/C[C@H](O)C[C@@H]4C=CC[C@@H](C[C@H](OC)[C@@H](C)[C@@H](O)C[C@@H](O)[C@@H]2C)O4)O3)O[C@@H](C)C1 [Swinholide A]
[7]
  IC50: 0.04 µg/mL (≈ 0.0288 µM)

## CO[C@H]1C[C@H](CC[C@H](C)[C@H](O)[C@H](C)[C@H]2OC(=O)/C=C/C(C)=C/C[C@H](O)C[C@@H]3CCC[C@H](C[C@H](OC)[C@@H](C)[C@@H](O)C[C@@H](O)[C@H](C)[C@@H]([C@@H](C)[C@@H](O)[C@@H](C)CC[C@H]4C[C@H](O)C[C@H](C)O4)OC(=O)/C=C/C(C)=C/C[C@H](O)C[C@@H]4C=CC[C@H](C[C@H](OC)[C@@H](C)[C@@H](O)C[C@@H](O)[C@@H]2C)O4)O3)O[C@@H](C)C1 [swiholide C]
[7]
  IC50: 0.04 µg/mL (≈ 0.029 µM)
